Test [1] relates to SNU-182. As to the kind of experiment: Growth inhibition of human SNU182 cells assessed as cell survival at 12.5 uM after 48 hrs by CCK8 assay relative to control. Conditions: SNU-182, 48 h, read-out: Survival. Format: functional. Summed up:
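SNU182 human hepatocellular carcinoma cells were exposed to compound at 6.25, 12.5, 25, 50 and 100 µM in serum-free DMEM for 48 h. Viability was read by CCK-8, where WST-8 is reduced by cellular dehydrogenases to a soluble formazan, and expressed as survival relative to vehicle control. Values are mean±SD of triplicates.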

The subject of test [2] is SNU-182. The experiment in a line: Inhibition of TGFbeta1-induced epithelial-mesenchymal transition in human SNU182 cells assessed as reduction in MMP9 mRNA expression at 12.5 uM preincubated for 2 hrs followed by TGFbeta1 addition measured after 48 hrs by qRT-PCR method. The format is functional, cell-based. Summed up:
(§1)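 SNU182 cells pretreated 2 h with single agents (12.5 or 40 µM) or the mixture (20 or 40 µM), then TGF-β 5 ng/ml for 48 h. MMP-2 and MMP-9 mRNA measured by RT-PCR with densitometry and by qRT-PCR, fold change by the 2^-ΔΔCt method. Mean±SD of triplicates.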

Test [3] relates to SNU-182. As to the kind of experiment: Growth inhibition of human SNU182 cells after 48 hrs by CCK8 assay. Format: functional, cell-based.
Test [4] deals with SNU-182. As to the kind of experiment: Inhibition of TGFbeta1-induced epithelial-mesenchymal transition in human SNU182 cells assessed as reduction in MMP2 mRNA expression at 12.5 uM preincubated for 2 hrs followed by TGFbeta1 addition measured after 48 hrs by qRT-PCR method. The format is functional, cell-based. Summed up: as §1
Test [5] concerns SNU-182. As to the kind of experiment: Inhibition of TGFbeta1-induced epithelial-mesenchymal transition in human SNU182 cells assessed as reduction in upregulation of Snail expression at 12.5 uM preincubated for 2 hrs followed by TGFbeta1 addition measured after 48 hrs by Western blot method. Format: functional, cell-based. Summed up:
(§2)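 SNU182 cells pretreated 2 h with single agents (12.5 or 40 µM) or the mixture (20 and 40 µM), then stimulated with TGF-β1 5 ng/ml for 48 h. E-cadherin and Snail protein detected by Western blot, with GAPDH as loading control.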

The test system of test [6] is SNU-182. As to the kind of experiment: Inhibition of TGFbeta1-induced epithelial-mesenchymal transition in human SNU182 cells assessed as reduction in downregulation of E-cadherin expression at 12.5 uM preincubated for 2 hrs followed by TGFbeta1 addition measured after 48 hrs by Western blot method. The format is functional, cell-based. Summed up: as §2
The subject of test [7] is SNU-182. The experiment in a line: Growth inhibition of human SNU182 cells at <12.5 uM after 48 hrs by CCK8 assay. Format: functional, cell-based.

SMILES strings stand for the structures. The source made the active and inactive calls. No cut-off for these calls is given here.

Turning to `CCCCC/C=C/C(=O)CCc1ccc(O)c(OC)c1` [SHOGAOL], the viability at 12.5 µM in the test on SNU-182 [1] was over 90%. Also, the inhibition entry with SNU-182 [2], with SNU-182 [4], in the test on SNU-182 [5] and with SNU-182 [6] was “inactive” each time. Besides, the “growth inhibition (GI)” value in the test on SNU-182 [3] is “Dose-dependent effect”. Further, the “growth inhibition (GI)” value with SNU-182 [7] was “inactive”.

The values are drawn from ChEMBL document CHEMBL3992541, “Combined treatment with zingerone and its novel derivative synergistically inhibits TGF-β1 induced epithelial-mesenchymal transition, migration and invasion of human hepatocellular carcinoma cells” (2017).
